# Yeast growth inh = reduces growth of yeast BB579 in restrictive medium. S. cerevisiae BB579 growth, OD615, 48 h. inhibition, % at 10 µM. 140,000 compounds, 0.51% hits. AID 804;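 active means inhibition above a set limit, 3 SD over the mean compound inhibition, cut at about 44% in these data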
#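 Test system: Saccharomyces cerevisiae DeaD strain BB579, replicative lifespan model yeast | Buffer or medium: Restrictive CSMM-D medium | Doses: One dose, 10 µM compound with 0.25% DMSO | Incubation: 48 h exposure, 30 °C | Detection: Culture absorbance at 615 nm | Control set: Amphotericin B at 10 µg/mL as positive control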
# WT yeast gro inh = growth inhibition of WT yeast, mitochondrial fusion screen; mitochondrial fusion phenotypic screen, WT strain; inhibition, % at 10 µM; 190,000 compounds, 2.1% hits; AID 1362; in the data active means inhibition above about 58%; tested in S. cerevisiae
# Yeast lifespan up = extends the lifespan of yeast; 130,000 compounds, 0.68% hits; S. cerevisiae growth with nicotinamide, OD615; deaD strain in restrictive glucose medium; AID 775; inhibition of the nicotinamide effect, % at 10 µM;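 active means inhibition above a set limit, placed 3 SD over the median of all compounds, cut at about 26% in these data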;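 further: 0% = nicotinamide-treated wells and 100% = cells grown without nicotinamide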
#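 Measured by: optical density (absorbance) at 615 nm; System: modified budding yeast, DeaD strain; Medium: restrictive CSMM-D dextrose medium; Timing: 4 h preincubation then 48 h treatment at 30 °C.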
# hDAT+cocaine = modulates human dopamine transporter uptake under cocaine; Q01959; LLC-PK1 hDAT cells, [14C]-dopamine uptake with cocaine IC80; actives deviate in either direction; B-score at 10 µM; 110,000 compounds, 1.3% hits;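 active means Z score or B-score, a plate-position-corrected score, falls beyond the plate's 99.7% confidence bounds, in either direction; inactive means both scores lie inside the 99.7% bounds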;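 further: scored against the spread of the other compound wells on the same plate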
# Target sequence (Q01959 whole entry, looked up): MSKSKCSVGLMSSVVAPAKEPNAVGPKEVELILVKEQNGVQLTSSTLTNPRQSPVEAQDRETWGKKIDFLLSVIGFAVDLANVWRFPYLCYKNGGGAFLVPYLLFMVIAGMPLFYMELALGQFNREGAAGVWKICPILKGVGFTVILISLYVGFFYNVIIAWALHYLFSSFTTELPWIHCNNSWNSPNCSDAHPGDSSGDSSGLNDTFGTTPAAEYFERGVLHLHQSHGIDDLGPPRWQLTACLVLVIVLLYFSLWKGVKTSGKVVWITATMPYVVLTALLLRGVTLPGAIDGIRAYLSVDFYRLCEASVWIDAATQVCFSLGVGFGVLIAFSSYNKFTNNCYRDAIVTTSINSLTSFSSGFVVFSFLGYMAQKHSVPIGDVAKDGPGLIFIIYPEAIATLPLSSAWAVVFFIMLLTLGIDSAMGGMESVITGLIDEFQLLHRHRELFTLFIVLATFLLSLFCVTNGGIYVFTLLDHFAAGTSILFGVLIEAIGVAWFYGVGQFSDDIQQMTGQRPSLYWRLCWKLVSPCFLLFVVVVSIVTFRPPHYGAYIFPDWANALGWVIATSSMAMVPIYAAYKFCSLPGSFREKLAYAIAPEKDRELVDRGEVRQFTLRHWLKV
# RAM network inh = yeast RAM network inhibition; S. cerevisiae dse1pr::URA3 reporter, 5-FOA growth OD615, 2 d; analog-sensitive cbk1-as2 kinase mutant strain; AID 868; 190,000 compounds, 1.8% hits; inhibition, % at 50 µM;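 active means inhibition above a set limit, 3 SD over mean compound inhibition, cut at about 8.4% in these data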;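 further: 0% = DMSO-only wells with no growth and 100% = 10 µM 1-NA-PP1 full growth; inhibition rescues growth on 5-FOA so higher OD means more RAM inhibition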
# Measles CPE = protection of cells from measles virus. 140,000 compounds, 1.5% hits. Measles virus-infected cells, CPE protection, absorbance. AID 841. protection (pct of control), % at 4 µM; in the data active means protection mostly above about 24%, no sharp cut-off; inactive means mostly below about 26%
# Starred values were filed as active, the others as inactive; . = not tested or not shown. In the library only some 6.1% were active in any assay of this set; here they are far more common.
SMILES,Yeast growth inh,WT yeast gro inh,Yeast lifespan up,hDAT+cocaine,RAM network inh,Measles CPE
O=C1CC(c2ccco2)Cc2nc(Nc3nc(-c4ccccc4)c4ccccc4n3)ncc21 (stereo unspecified),-38,9,-6,.,2,2
CCCCCCCCOC(=O)c1nc(Cl)c(Cl)c(N)c1Cl,-51,69*,-4,.,5,5
O=c1cc(NC2CCCCC2)c2ccccc2o1,-27,12,-2,-0.062,1,20*
CCCCNC(=S)N(C)/N=C/c1sc(N2CCCCC2)nc1-c1cccs1,-20,15,-5,.,9.9*,15
CSCCC(NS(=O)(=O)c1ccc(Cl)cc1)C(=O)OCC(=O)NC1CCCCC1 (stereo unspecified),-17,-8,-4,3.2*,1,18
COc1ccc(OC)c(NC(=O)CSc2ccc3ccccc3c2)c1,-9,33,-8,-0.03,8,8
COc1ccc(-n2nnnc2-c2cnc3cc4c(cc3c2C)OCO4)cc1,4,-15,-22,-1,-1,53*
Cc1ccc(Cn2ccc(NC(=O)c3noc4c3CCCC4)n2)cc1,-37,-7,-9,-0.028,5,11
COc1ccc(NC(=O)c2ccccn2)cc1,-15,18,-16,-0.8,1,7
CC(=O)n1cc([C@H]2C=C(C(=O)N3CCN(Cc4ccccc4)CC3)O[C@@H](OCCCCO)C2)c2ccccc21,.,6,.,2.9*,1,.
FC(F)(F)c1ccc(NC(=S)NCc2ccccc2)cc1,.,60*,.,.,3,.
COCCn1c(SCc2cc(C(C)=O)ccc2OC)nc2cc(Cl)ccc2c1=O,-26,58,1,.,6,4
C/C=C/c1ccc(OCCSc2nc(C)cc(=O)[nH]2)c(OC)c1,-26,-17,-9,-0.073,2,2
CCOc1cc(C2C3=C(CC(C)(C)CC3=O)Nc3n[nH]c(C)c32)ccc1O (stereo unspecified),.,19,.,.,-1,.
COc1cccc(N2CCN(c3ncnc4c3[nH]c3ccc(F)cc34)CC2C)c1 (stereo unspecified),-8,79*,-3,0.94,5,6
O=C(CCS(=O)(=O)Cc1ccccc1)NCC1CCCO1 (stereo unspecified),-60,-13,-8,2.1*,3,2
CCCn1c(SCC(=O)Nc2ccccc2C(=O)OC)nc2c1c(=O)n(C)c(=O)n2C,-27,-18,1,-0.42,8,23
COc1ccc(S(=O)(=O)NCc2cc(-c3ccccc3Cl)no2)cc1,.,5,.,.,0,.
COc1ccc(-c2cn(-c3ccccc3)c3[n+]2CCS3)cc1,8,-2,4,.,0,9
CC12CCC(C/C1=N/OC(=O)c1cccc([N+](=O)[O-])c1)C2(C)C (stereo unspecified),.,13,.,.,-2,.
COCCNC(=S)N1CCc2cc(OC)c(OC)cc2C1COc1ccc(F)cc1 (stereo unspecified),.,-6,.,.,8.8*,.
CCc1ccccc1OCC(=O)OCC(=O)N1CC(=O)Nc2ccccc21,.,-19,.,.,-1,.
N=C1/C(=C\c2ccc(SCc3ccccc3)o2)C(=O)N=C2SC=NN12,.,14,.,.,4,.
Cc1cc(C)c(S(=O)(=O)c2ccccc2)c(OC(=O)c2cc(F)c(F)cc2Cl)n1,-68,-16,43*,0.088,1,4
Cc1ccc2nc(Cl)c(/C=N/n3c(C)nnc3C)cc2c1,.,5,.,.,1,.
SMILES,Yeast growth inh,WT yeast gro inh,Yeast lifespan up,hDAT+cocaine,RAM network inh,Measles CPE
O=C(c1ccc(C(F)(F)F)cc1)N1CCC(=O)N(C(COCc2ccc(Cl)cc2)Cc2ccccc2)CC1 (stereo unspecified),-45,58,11,-1.2,9.8*,4
CCOC(=O)N1CCN(S(=O)(=O)c2ccc(C(=O)Nc3nnc(CSC)o3)cc2)CC1,-28,-6,0,.,2,4
Cc1ccccc1C(=O)NC1CC2CCC(C1)N2Cc1ccccc1 (stereo unspecified),.,-21,.,.,1,.
O=C(CNS(=O)(=O)c1ccc(Cl)cc1)OCC(=O)N1CCCc2ccccc21,-13,-13,-3,.,0,7
Cc1ccc(-n2c(CCc3ccccc3)nnc2SCC(=O)NCc2ccccc2)cc1C,-9,-5,-1,1.1,0,3
CN(C)c1ccc(N/C=C/C(=O)C(C)(C)C)cc1,-50,-9,0,-0.76,2,53*
CCOc1ccc(NC(=O)C[n+]2ccc(N(C)C)cc2)cc1,-20,-6,2,.,1,2
CCCn1nnc(NC(=O)c2cccc(Cl)c2)n1,-39,2,-2,0.22,1,4
CCC(=O)Nc1nc2ccc(NC(=O)c3cc(OC)c(OC)c(OC)c3)cc2s1,.,-21,.,.,4,.
CC1CC(C)CN(C(=O)c2cccc(S(=O)(=O)Nc3cc(C(F)(F)F)ccc3Cl)c2)C1 (stereo unspecified),-22,45,32*,.,5,7
CCc1c(C)sc(NC(=O)C2CC2c2ccccc2)c1C(N)=O (stereo unspecified),-17,3,-10,1.4,5,38*
Cc1ccc(S(=O)(=O)N(CC(=O)Nc2ccccc2C(=O)O)c2ccccc2)cc1,.,-4,.,.,8.7*,.
Cc1ccc(C(=O)N/C(=C\c2cccc([N+](=O)[O-])c2)C(=O)OCN2C(=O)c3ccccc3C2=O)cc1,-22,-4,-1,.,2,20
N#CCCN1CCN(S(=O)(=O)c2ccc(S(=O)(=O)NC3CCCC3)cc2)CC1,-14,14,-5,-0.85,1,40*
CCOc1ccccc1NC(=O)c1ccc(NC(=O)c2ccco2)cc1,-11,17,.,3.9*,7,7
O=C(Nc1ccncc1)c1cc(F)cc(F)c1,2,-6,-14,0.07,1,9
CC(=Nc1ccccc1)c1sc2ccccc2c1O,-29,21,-9,2.3*,-1,3
Cc1cccc(OCCCCc2c(C)n[nH]c2C)c1C,69*,-5,-19,0.36,0,4
CC(=O)Nc1ccc(NC(=O)CSc2nnc3c4ccccc4n(C)c3n2)cc1,.,3,.,.,8.5*,.
CCOc1ccc(NC(=S)NCCN2CCN(Cc3ccccc3)CC2)cc1,.,14,.,.,2,.
Cc1cc(NS(=O)(=O)c2ccc(NC(=O)c3cc4c(=O)n5ccccc5nc4s3)cc2)nc(C)n1,.,-5,.,.,9.0*,.
CCCN1Cc2cccc(C(=O)N3CCN(c4ccc(F)cc4)CC3)c2C1=O,-4,-6,-4,0.057,0,8
N#CCC(=O)Nc1ccc(C(=O)NCc2ccccn2)cc1,.,-8,.,.,1,.
FC(F)(F)c1ccc(N2CCN(c3cc(-c4ccccc4)nc4ncnn34)CC2)nc1,-8,64*,-12,-1,3,15
O=C(O)c1nccnc1C(=O)NCCc1c[nH]c2ccccc12,.,-11,.,.,0,.
Cc1ccc(SCc2ccc(C(=O)Nc3cccc([N+](=O)[O-])c3)cc2)cc1,-35,15,-8,0.66,9.6*,16
CCc1ccc(S(=O)(=O)NC(=S)NC2CCCCC2)cc1,.,25,.,.,3,.
CCc1nc2sc3ccccc3c(=O)c2c(=O)n1Cc1ccco1,-13,-5,7,-7.3*,2,15
